Assay results from ChEMBL document CHEMBL2331224 (J Med Chem, 2013).
Active and inactive are the calls of the source. No cut-off for these calls is given here.

Key:
[1] = target: T1, Retinoic acid receptor alpha (Homo sapiens) (UniProt P10276); assay: Transactivation of RARalpha (unknown origin) by luciferase reporter gene assay relative to Am80
T1 sequence (whole entry): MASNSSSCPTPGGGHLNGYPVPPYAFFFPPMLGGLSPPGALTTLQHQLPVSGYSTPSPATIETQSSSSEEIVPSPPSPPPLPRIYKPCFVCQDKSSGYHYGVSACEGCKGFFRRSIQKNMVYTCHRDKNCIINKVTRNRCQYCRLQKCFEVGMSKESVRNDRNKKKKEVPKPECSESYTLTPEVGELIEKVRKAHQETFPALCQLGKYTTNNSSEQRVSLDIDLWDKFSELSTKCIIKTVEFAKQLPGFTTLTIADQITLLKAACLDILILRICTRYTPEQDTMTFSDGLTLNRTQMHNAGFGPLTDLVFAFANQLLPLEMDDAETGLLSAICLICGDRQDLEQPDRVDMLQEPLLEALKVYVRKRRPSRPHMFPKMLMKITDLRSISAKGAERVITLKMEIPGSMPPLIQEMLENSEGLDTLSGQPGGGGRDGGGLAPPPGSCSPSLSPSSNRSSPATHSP

[2] = test system: Mus musculus; assay: Toxicity against KKAy mouse assessed as plasma triglyceride level at 10 mg/kg/day, po for 14 days (reference value: 122.4 +/- 11.0 mg/dL); type: organism-based; parameters: route oral; settings: in vivo, 336 h
[3] = test system: Mus musculus; assay: Antidiabetic activity in KKAy mouse assessed as reduction in blood glucose level on day 4 to 12 at 10 mg/kg/day, po for 14 days; type: functional, organism-based
Method in brief: (§1)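 Male KK-A^y mice, housed singly after 6 weeks' acclimation and grouped by blood glucose. Oral 10 mg/kg/day or vehicle (1% ethanol/0.5% CMC in water, 10 mL/kg) for 14 days. Body weight, food and water intake were followed. Fed blood glucose was taken from the tail vein by the glucose oxidase method. n = 4−5, ANOVA.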

[4] = target: T2, Retinoic acid receptor RXR-alpha (Mus musculus) (UniProt P28700); assay: Partial agonist activity at mouse RXRalpha expressed in COS1 cells by luciferase reporter gene assay relative to bexarotene; type: cell-based; settings: COS-1
T2 sequence (whole entry): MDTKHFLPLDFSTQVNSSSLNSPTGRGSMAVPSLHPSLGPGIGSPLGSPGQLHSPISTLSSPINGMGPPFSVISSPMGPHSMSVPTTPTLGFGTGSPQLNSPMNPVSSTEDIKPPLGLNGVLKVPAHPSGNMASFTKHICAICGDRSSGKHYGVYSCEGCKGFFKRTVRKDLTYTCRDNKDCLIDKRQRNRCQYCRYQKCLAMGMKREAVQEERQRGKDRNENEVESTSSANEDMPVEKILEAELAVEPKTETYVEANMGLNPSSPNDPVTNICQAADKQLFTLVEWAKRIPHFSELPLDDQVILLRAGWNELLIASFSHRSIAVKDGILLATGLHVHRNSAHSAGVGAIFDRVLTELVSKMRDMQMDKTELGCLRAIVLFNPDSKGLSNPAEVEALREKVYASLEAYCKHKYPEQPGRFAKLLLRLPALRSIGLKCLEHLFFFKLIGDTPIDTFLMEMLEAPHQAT

[5] = target: T3, Retinoic acid receptor beta (Homo sapiens) (UniProt P10826); assay: Transactivation of RARbeta (unknown origin) by luciferase reporter gene assay relative to Am80
T3 sequence (whole entry): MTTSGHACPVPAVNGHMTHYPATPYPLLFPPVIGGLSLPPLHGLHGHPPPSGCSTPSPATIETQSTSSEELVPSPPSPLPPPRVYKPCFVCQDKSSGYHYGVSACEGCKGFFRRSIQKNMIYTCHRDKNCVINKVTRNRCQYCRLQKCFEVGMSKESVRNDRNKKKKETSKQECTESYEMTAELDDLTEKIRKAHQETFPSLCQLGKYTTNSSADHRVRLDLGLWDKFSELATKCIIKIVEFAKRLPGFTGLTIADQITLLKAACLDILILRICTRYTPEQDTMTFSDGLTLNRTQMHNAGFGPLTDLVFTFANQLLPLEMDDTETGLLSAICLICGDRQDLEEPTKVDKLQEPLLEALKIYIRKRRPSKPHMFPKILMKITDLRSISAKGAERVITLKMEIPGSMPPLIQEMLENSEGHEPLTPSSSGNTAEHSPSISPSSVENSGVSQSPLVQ

[6] = test system: Rattus norvegicus; assay: Hepatotoxicity in Sprague-Dawley rat at 30 mg/kg/day, po for 28 days; type: toxicity, organism-based; parameters: route oral; settings: in vivo, 672 h
Method in brief: (§2)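 Male and female SD rats, four weeks old on arrival, two per cage. Oral 30 mg/kg/day or vehicle (1% ethanol/0.5% CMC in water, 5 mL/kg) for 28 days, body weight recorded daily. After overnight fasting and isoflurane anaesthesia, liver, brain, kidney, spleen and testis were weighed, and serum was collected (2000g, 10 min, 4 °C) for blood chemistry.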

[7] = target: T4, Oxysterols receptor LXR-alpha (Homo sapiens) (UniProt Q13133); assay: Transactivation of LXRalpha (unknown origin) by luciferase reporter gene assay relative to carba-T0901317
T4 sequence (whole entry): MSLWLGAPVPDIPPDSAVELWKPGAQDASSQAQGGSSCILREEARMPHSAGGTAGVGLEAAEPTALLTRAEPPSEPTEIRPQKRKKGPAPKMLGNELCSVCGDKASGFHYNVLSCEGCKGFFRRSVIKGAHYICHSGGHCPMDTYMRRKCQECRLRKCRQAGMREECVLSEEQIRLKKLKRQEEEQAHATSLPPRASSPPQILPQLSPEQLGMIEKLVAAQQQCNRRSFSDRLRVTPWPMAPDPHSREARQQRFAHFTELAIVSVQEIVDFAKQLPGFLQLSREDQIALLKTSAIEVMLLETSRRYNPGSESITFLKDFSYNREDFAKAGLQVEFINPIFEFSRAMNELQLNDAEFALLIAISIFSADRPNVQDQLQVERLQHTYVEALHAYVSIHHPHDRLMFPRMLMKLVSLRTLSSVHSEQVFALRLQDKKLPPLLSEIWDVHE
Method in brief: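 Heterodimer luciferase assay in COS-1 cells cotransfected with RXRα (0.5 μg), partner receptor (PPARγ or LXRα, 0.5 μg) and partner response element reporter (4.0 μg), plus SEAP. Compound (DMSO below 1%) was added with seeding at about 2.0 × 10⁴ cells/well, then 18 h at 37 °C, 5% CO2. Luciferase was normalized to SEAP. Triplicates, three runs.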

[8] = test system: Mus musculus; assay: Antidiabetic activity in KKAy mouse assessed as reduction in water intake on day 3 to 12 at 10 mg/kg/day, po for 14 days relative to control; type: functional, organism-based; method in brief: as §1
[9] = test system: Mus musculus; assay: Toxicity against KKAy mouse assessed as total cholesterol level at 10 mg/kg/day, po for 14 days (reference value: 153.2 +/- 11.1 mg/dL); type: organism-based; parameters: route oral; settings: in vivo, 336 h
[10] = test system: Rattus norvegicus; assay: Toxicity in Sprague-Dawley rat assessed as change in body weight at 30 mg/kg, po for 28 days; type: organism-based; parameters: dose 30 mg/kg, route oral; settings: in vivo, 672 h; method in brief: as §2

In the case of `Cc1cc2c(cc1-n1c(C(F)(F)F)nc3cc(C(=O)O)ccc31)C(C)(C)CCC2(C)C`, the Activity [1] is reported as “Active”, the Activity [2] is reported as 185 mg/dL and the Activity [3] is reported as “Active”. For the same compound, the Activity [4] was “Active”, the Activity [5] was “Active” and the Activity [6] was “Toxic”. For the same compound, the Activity [7] was “Active”, the Activity [8] was “Active” and the Activity [9] was 155.3 mg/dL. For the same compound, the Activity [10] was “Non-toxic”.
